Data reported in ChEMBL document CHEMBL1221355, “Substituted biaryl pyrazoles as sodium channel blockers” (Bioorg Med Chem Lett, 2010).
One block for each compound: values may come before it.

Assays:
hERG (KCNH2) = hERG (KCNH2) (Homo sapiens, UniProt Q12809); assay: Displacement of [35S][…] from human ERG channel at 10 uM
Method in brief: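 hERG binding assay measuring displacement of 35S-labeled MK-0499, a known hERG blocker. Test compound at 10 μM; result expressed as percent inhibition of binding.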

Cytochrome P450 2D6 = Cytochrome P450 2D6 (Homo sapiens, UniProt P10635); assay: Inhibition of CYP2D6; format: ADME
Cytochrome P450 2D6, sequence (P10635 whole entry): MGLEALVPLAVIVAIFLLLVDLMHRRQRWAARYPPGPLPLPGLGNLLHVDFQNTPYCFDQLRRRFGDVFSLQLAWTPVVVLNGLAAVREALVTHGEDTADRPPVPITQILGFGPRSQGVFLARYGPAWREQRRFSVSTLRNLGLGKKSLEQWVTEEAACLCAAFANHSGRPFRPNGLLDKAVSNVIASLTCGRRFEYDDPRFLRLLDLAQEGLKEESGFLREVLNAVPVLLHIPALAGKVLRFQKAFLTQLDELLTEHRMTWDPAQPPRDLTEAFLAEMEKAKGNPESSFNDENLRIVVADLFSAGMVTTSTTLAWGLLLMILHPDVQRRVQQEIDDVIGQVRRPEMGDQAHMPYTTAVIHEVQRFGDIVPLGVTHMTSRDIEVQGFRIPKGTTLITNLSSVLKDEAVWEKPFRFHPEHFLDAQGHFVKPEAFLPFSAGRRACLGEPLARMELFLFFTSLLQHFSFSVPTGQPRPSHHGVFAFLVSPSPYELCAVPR

[1] = target: T1, Sodium channel protein type 9 subunit alpha (Homo sapiens, UniProt Q15858); assay: Inhibition of human Nav 1.7 channel by voltage-ion-probe-reader
Method in brief: (§1)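 Functional membrane-potential FRET assay on voltage-gated hNav1.7, read on a voltage-ion-probe reader (VIPR). Results given as IC50 or as percent inhibition at 10 μM.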
Target sequence in this assay (Q15858 whole entry): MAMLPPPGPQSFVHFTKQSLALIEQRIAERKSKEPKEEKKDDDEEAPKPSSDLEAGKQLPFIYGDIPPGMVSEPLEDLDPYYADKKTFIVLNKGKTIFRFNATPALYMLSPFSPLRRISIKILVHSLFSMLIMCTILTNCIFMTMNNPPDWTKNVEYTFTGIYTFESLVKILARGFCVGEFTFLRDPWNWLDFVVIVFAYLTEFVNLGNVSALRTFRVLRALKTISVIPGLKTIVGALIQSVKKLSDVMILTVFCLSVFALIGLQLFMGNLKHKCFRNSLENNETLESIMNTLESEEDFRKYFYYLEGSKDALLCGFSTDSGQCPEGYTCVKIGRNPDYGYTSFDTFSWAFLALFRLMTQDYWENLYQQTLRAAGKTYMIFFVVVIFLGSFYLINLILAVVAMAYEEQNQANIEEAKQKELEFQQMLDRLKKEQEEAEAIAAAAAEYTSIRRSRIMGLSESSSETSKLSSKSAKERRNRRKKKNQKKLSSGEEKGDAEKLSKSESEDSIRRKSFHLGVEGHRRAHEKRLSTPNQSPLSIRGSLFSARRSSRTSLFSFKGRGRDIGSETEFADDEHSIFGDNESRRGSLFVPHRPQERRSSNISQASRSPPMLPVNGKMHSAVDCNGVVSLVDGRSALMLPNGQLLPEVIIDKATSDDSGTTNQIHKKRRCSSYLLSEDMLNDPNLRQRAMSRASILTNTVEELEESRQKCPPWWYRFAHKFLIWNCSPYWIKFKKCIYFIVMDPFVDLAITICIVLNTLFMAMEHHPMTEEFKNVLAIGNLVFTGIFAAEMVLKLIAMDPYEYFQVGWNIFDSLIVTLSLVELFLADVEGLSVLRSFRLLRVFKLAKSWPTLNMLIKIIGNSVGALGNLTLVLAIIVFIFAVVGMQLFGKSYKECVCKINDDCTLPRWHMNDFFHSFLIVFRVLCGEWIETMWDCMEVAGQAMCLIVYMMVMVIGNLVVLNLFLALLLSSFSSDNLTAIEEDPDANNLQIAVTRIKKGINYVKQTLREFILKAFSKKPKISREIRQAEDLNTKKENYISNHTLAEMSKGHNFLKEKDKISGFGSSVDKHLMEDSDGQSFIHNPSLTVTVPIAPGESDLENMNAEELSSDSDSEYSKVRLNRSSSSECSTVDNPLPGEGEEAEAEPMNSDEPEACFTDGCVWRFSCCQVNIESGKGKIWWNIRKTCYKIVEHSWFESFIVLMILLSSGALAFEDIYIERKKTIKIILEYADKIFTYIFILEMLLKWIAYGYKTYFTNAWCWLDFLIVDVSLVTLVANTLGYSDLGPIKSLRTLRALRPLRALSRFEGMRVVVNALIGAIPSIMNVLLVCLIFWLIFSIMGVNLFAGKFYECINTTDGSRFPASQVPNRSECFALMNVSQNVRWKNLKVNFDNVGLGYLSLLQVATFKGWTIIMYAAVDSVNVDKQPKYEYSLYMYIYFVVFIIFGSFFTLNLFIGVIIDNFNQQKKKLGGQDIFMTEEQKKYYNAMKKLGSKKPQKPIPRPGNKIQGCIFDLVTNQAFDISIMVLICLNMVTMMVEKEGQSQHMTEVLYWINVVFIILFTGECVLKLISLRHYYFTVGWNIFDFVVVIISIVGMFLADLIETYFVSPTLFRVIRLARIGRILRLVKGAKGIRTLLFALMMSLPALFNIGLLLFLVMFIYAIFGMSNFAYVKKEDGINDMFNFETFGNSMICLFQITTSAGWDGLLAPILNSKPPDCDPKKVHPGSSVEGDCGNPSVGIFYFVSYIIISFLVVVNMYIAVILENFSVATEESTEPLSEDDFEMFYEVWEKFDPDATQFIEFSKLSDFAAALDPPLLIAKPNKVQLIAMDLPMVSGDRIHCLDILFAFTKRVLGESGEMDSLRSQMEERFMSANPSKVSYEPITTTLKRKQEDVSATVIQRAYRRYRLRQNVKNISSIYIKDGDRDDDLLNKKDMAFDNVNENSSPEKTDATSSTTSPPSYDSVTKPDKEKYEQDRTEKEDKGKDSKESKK

Rattus norvegicus [2] = assay: Antiallodynic activity in rat spinal nerve ligation model of neuropathic pain assessed as reversal of allodynia at 10 mg/kg, po after 2 hrs; format: functional
Method in brief: (§2)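 Rat spinal nerve ligation (Chung) neuropathic pain model; compound given orally as a single dose (10 or 30 mg/kg). Allodynia reversal read at 2 h and 4 h after dosing, expressed as percent reversal.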

Rattus norvegicus [3] = assay: Antiallodynic activity in rat spinal nerve ligation model of neuropathic pain assessed as reversal of allodynia at 10 mg/kg, po after 4 hrs; format: functional; method in brief: as §2
Cytochrome P450 2C9 = Cytochrome P450 2C9 (Homo sapiens, UniProt P11712); assay: Inhibition of CYP2C9; format: ADME
Cytochrome P450 2C9, sequence (P11712 whole entry): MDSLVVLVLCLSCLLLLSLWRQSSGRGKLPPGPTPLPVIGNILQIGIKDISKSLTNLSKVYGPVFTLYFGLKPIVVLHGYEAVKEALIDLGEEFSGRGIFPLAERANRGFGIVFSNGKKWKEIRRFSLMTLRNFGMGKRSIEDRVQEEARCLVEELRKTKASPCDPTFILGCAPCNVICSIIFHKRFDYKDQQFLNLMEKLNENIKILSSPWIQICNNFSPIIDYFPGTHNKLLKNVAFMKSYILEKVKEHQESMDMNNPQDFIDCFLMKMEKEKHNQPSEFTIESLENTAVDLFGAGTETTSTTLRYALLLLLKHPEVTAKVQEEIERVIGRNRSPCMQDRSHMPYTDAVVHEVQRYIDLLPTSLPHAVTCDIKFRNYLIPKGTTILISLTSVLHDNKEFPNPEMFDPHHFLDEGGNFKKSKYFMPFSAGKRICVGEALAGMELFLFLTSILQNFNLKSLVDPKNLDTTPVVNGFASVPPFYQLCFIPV

Cytochrome P450 3A4 = Cytochrome P450 3A4 (Homo sapiens, UniProt P08684); assay: Inhibition of CYP3A4; format: ADME
Cytochrome P450 3A4, sequence (P08684 whole entry): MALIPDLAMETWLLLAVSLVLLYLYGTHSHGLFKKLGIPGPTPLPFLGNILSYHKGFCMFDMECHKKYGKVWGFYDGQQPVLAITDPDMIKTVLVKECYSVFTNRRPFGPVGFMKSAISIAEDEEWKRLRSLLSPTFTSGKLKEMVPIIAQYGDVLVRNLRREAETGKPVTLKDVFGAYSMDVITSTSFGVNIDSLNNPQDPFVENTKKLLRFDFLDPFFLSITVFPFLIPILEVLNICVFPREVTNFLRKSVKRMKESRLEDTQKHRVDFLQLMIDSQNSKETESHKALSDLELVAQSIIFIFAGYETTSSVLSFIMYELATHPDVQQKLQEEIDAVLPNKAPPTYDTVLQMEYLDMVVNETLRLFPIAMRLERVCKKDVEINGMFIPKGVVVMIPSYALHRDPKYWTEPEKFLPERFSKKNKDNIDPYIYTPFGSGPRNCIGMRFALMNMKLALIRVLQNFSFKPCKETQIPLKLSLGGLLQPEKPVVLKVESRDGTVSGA

[4] = Clearance in rat plasma at 1 mg/kg, ip; format: ADME, organism-based; parameters: dose 1 mg/kg, route intraperitoneal
[5] = target: T1, Sodium channel protein type 9 subunit alpha; assay: Inhibition of human Nav 1.7 channel by electrophysiology
Target sequence in this assay (Q15858 whole entry): as the sequence (Q15858 whole entry) above

Canis familiaris = species: Canis familiaris; assay: Plasma clearance in dog; format: ADME, organism-based, Canis lupus familiaris; conditions: in vivo
Rattus norvegicus [6] = assay: Antiallodynic activity in rat spinal nerve ligation model of neuropathic pain assessed as reversal of allodynia at 30 mg/kg, po after 4 hrs; format: functional; method in brief: as §2
Rattus norvegicus [7] = assay: Antiallodynic activity in rat spinal nerve ligation model of neuropathic pain assessed as reversal of mechanical allodynia at 3 mg/kg, po bid for 2 days measured after 2 hrs post final dose; format: functional
Method in brief: (§3)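 Rat spinal nerve ligation (Chung) model; oral dosing at 3 mg/kg bid for 2 days. Reversal of mechanical allodynia read at 2 h and 4 h, expressed as percent reversal; significance given as p values.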

[8] = Volume of distribution in rat; format: ADME, organism-based; conditions: in vivo
Mus musculus = assay: Anticonvulsant activity in mouse assessed as protection against maximal electric shock-induced tonic seizures at 10 mg/kg, po after 4 hrs; format: functional
Method in brief: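 Mouse maximal electroshock (MES) seizure model. Oral dose 10 mg/kg, given 4 h before the shock. Read-out is protection from tonic seizures, expressed as percent.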

[9] = Oral bioavailability dog; format: ADME, organism-based, Canis lupus familiaris; conditions: in vivo
[10] = Half life in rat; format: ADME, organism-based; conditions: in vivo
[11] = Half life in dog; format: ADME, organism-based, Canis lupus familiaris; conditions: in vivo
Rattus norvegicus [12] = species: Rattus norvegicus; assay: Plasma clearance in rat; format: ADME, organism-based; conditions: in vivo
[13] = Oral bioavailability in rat; format: ADME, organism-based; conditions: in vivo
[14] = Volume of distribution in dog; format: ADME, organism-based, Canis lupus familiaris; conditions: in vivo
Liver microsomes [15] = assay: Metabolic stability in rat liver microsomes after 60 mins; format: functional; conditions: Microsome
Method in brief: (§4)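 Compound incubated for 60 min with liver microsomal preparations. Conversion to the carboxylic acid metabolite formed by carboxamide hydrolysis was followed.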

Rattus norvegicus [16] = assay: Antiallodynic activity in rat spinal nerve ligation model of neuropathic pain assessed as reversal of allodynia at 30 mg/kg, po after 2 hrs; format: functional; method in brief: as §2
[17] = target: T2, Nuclear receptor subfamily 1 group I member 2 (Homo sapiens, UniProt O75469); assay: Induction of human PXR by induction assay
T2 sequence (O75469 whole entry): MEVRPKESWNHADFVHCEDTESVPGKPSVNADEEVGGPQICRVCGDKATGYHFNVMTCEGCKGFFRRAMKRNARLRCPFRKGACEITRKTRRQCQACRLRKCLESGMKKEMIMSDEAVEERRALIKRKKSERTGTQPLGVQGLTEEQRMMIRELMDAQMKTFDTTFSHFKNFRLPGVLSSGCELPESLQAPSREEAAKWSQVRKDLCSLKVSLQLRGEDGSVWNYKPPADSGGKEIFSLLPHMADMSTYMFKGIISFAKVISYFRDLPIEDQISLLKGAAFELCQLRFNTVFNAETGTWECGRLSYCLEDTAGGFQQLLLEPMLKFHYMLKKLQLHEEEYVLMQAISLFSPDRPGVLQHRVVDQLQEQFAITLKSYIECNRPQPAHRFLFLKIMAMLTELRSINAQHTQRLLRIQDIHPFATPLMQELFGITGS

Rattus norvegicus [18] = assay: Antiallodynic activity in rat spinal nerve ligation model of neuropathic pain assessed as reversal of mechanical allodynia at 3 mg/kg, po bid for 2 days measured after 4 hrs post final dose; format: functional; method in brief: as §3
Rattus norvegicus [19] = assay: Neurotoxicity in rat assessed as effect on motor coordination by measuring reduced latency at 30 mg/kg, po by rotarod test; format: toxicity, organism-based; parameters: dose 30 mg/kg, route oral; conditions: in vivo
Method in brief: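 Rat rotarod test of motor coordination after oral dosing (30 or 100 mg/kg). Read-out is latency on the rotarod.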

Liver microsomes [20] = assay: Metabolic stability in human liver microsomes after 60 mins; format: functional; conditions: Microsome; method in brief: as §4
Liver = assay: Metabolic stability in dog liver microsomes after 60 mins; format: functional; conditions: Canis lupus familiaris, Microsome; method in brief: as §4
Macaca mulatta = species: Macaca mulatta; assay: Metabolic stability in monkey liver microsomes after 60 mins; format: functional; conditions: Microsome; method in brief: as §4
[21] = target: T1, Sodium channel protein type 9 subunit alpha; assay: Inhibition of human Nav 1.7 channel at 10 uM by voltage-ion-probe-reader; method in brief: as §1
Target sequence in this assay (Q15858 whole entry, looked up): as the sequence (Q15858 whole entry) above

hERG (KCNH2), sequence (Q12809 whole entry): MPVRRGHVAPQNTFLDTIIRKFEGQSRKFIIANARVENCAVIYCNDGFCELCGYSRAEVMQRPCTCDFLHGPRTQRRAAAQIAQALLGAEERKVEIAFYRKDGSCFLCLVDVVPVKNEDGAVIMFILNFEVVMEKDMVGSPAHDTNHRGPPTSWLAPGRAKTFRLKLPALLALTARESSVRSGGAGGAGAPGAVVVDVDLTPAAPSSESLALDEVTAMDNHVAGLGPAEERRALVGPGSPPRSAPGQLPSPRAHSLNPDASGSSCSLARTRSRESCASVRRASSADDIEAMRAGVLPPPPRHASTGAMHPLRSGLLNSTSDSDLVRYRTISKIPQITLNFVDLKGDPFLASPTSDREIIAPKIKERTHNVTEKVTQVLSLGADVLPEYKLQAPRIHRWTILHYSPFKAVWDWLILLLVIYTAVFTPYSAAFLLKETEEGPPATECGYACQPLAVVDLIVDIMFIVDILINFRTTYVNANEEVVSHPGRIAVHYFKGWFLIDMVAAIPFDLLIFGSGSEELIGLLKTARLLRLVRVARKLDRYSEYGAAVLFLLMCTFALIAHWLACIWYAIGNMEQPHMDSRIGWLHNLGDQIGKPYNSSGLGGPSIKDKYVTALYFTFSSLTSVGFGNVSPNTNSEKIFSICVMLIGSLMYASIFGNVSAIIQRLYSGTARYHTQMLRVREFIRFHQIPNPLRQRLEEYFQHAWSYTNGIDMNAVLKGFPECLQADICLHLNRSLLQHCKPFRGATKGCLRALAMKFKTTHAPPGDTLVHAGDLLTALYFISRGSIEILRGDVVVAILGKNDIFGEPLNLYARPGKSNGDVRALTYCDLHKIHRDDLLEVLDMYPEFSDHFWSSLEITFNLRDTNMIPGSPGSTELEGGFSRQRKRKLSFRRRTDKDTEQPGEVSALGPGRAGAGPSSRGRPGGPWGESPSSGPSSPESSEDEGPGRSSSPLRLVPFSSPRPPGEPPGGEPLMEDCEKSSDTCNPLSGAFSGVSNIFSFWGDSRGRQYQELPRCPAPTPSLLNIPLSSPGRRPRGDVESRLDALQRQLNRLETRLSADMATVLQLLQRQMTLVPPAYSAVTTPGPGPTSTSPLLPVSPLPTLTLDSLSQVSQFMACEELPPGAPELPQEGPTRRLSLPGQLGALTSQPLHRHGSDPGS

IC50 (Cytochrome P450 2D6): 33000 nM
IC50 [1]: 272 nM
IC50 (Cytochrome P450 2C9): 2600 nM
IC50 (Cytochrome P450 3A4): 51000 nM
Compound: Cc1cc(C(N)=O)nn1-c1cccc(-c2cc(C(F)(F)F)ccc2C(F)(F)F)c1
inhibition at 10 µM (hERG (KCNH2)): 51%
Activity (Rattus norvegicus [2]): 39%
Activity (Rattus norvegicus [3]): 35%

IC50 [1]: 1370 nM
Compound: CC(C)(C)c1cc(C(N)=O)nn1-c1cccc(-c2ccccc2OC(F)(F)F)c1

CL/F [4]: 123 mL/min/kg
Ki [5]: 18 nM
Compound: NC(=O)n1ccc(-c2cccc(-c3ccccc3Cl)c2)n1

IC50 [1]: 162 nM
Compound: Cc1cc(C(N)=O)nn1-c1ccc(F)c(-c2ccccc2OC(F)(F)F)c1
inhibition at 10 µM (hERG (KCNH2)): 66%

IC50 [1]: 738 nM
Compound: Cc1cc(C(N)=O)nn1-c1cccc(-c2ccccc2Cl)c1
inhibition at 10 µM (hERG (KCNH2)): 8%

IC50 [1]: 71 nM
Compound: Cc1cc(C(N)=O)nn1-c1cccc(-c2c(F)cccc2C(F)(F)F)c1
inhibition at 10 µM (hERG (KCNH2)): 74%
Activity (Rattus norvegicus [2]): 12%
Activity (Rattus norvegicus [3]): 2%

CL/F [4]: 125 mL/min/kg
Ki [5]: 111 nM
Compound: NC(=O)n1ccc(-c2ccc(-c3ccccc3Cl)cc2)n1

IC50 (Cytochrome P450 2D6): > 100000 nM
IC50 [1]: 426 nM
clearance (Canis familiaris): 16 mL/min/kg
IC50 (Cytochrome P450 2C9): 9000 nM
IC50 (Cytochrome P450 3A4): > 100000 nM
Vd [8]: 3.1 L/kg
bioavailability [9]: 50%
half-life [10]: 2 h
half-life [11]: 1.4 h
clearance (Rattus norvegicus [12]): 11 mL/min/kg
bioavailability [13]: 55%
Vd [14]: 1.43 L/kg
IC50 [17]: > 25000 nM
Compound: Cc1cc(C(N)=O)nn1-c1cccc(-c2ccc(C(F)(F)F)cc2C(F)(F)F)c1
inhibition at 10 µM (hERG (KCNH2)): 53%
Activity (Rattus norvegicus [2]): 35%
Activity (Rattus norvegicus [3]): 32%
Activity (Rattus norvegicus [6]): 55%
Activity (Rattus norvegicus [7]): 80%
Activity (Mus musculus): 90%
Stability (Liver microsomes [15]): Unstable
Activity (Rattus norvegicus [16]): 69%
Activity (Rattus norvegicus [18]): 87%
Activity (Rattus norvegicus [19]): Not Active
Stability (Liver microsomes [20]): Stable
Stability (Liver): Stable
Stability (Macaca mulatta): Stable

Ki [5]: 13 nM
Compound: NC(=O)n1ccc(-c2ccc(Oc3ccc(Cl)cc3F)cc2)n1

IC50 [1]: 163 nM
Compound: Cc1cc(C(N)=O)nn1-c1cccc(-c2ccccc2C(F)(F)F)c1
inhibition at 10 µM (hERG (KCNH2)): 68%
Activity (Rattus norvegicus [2]): 14%
Activity (Rattus norvegicus [3]): 19%

IC50 [1]: 412 nM
Compound: Cc1cc(C(N)=O)nn1-c1cccc(-c2cc(F)ccc2C(F)(F)F)c1
inhibition at 10 µM (hERG (KCNH2)): 41%

IC50 [1]: 187 nM
Compound: Cc1cc(C(N)=O)nn1-c1cccc(-c2ccccc2OCC(F)(F)F)c1
inhibition at 10 µM (hERG (KCNH2)): 43%
Activity (Rattus norvegicus [2]): 18%
Activity (Rattus norvegicus [3]): 4%

IC50 [1]: 111 nM
Compound: NC(=O)c1cc(N)n(-c2cccc(-c3ccccc3OC(F)(F)F)c2)n1
inhibition at 10 µM (hERG (KCNH2)): 44%

IC50 [1]: 508 nM
Compound: NC(=O)c1cc(-c2cccc(-c3ccccc3OC(F)(F)F)c2)n[nH]1
inhibition at 10 µM (hERG (KCNH2)): 94%

IC50 [1]: 373 nM
Compound: Cc1cc(C(N)=O)nn1-c1ccc(OC(F)(F)F)c(-c2ccccc2OC(F)(F)F)c1
inhibition at 10 µM (hERG (KCNH2)): 77%

IC50 [1]: 243 nM
Compound: Cc1cc(C(N)=O)nn1-c1cccc(-c2ccc(Cl)cc2C(F)(F)F)c1
inhibition at 10 µM (hERG (KCNH2)): 45%
Activity (Rattus norvegicus [2]): 8%
Activity (Rattus norvegicus [3]): 0%

IC50 [1]: 224 nM
Compound: Cc1cc(C(N)=O)nn1-c1cccc(-c2ccccc2OC(F)(F)F)c1
inhibition at 10 µM (hERG (KCNH2)): 6%
Activity (Rattus norvegicus [2]): 33%
Activity (Rattus norvegicus [3]): 11%

IC50 [1]: 41 nM
Compound: Cc1cc(C(N)=O)nn1-c1cccc(-c2c(C(F)(F)F)cccc2C(F)(F)F)c1
inhibition at 10 µM (hERG (KCNH2)): 67%
Activity (Rattus norvegicus [2]): 16%
Activity (Rattus norvegicus [3]): 6%

IC50 [1]: 65 nM
Compound: NC(=O)c1ccn(-c2cccc(-c3ccccc3OC(F)(F)F)c2)n1
inhibition at 10 µM (hERG (KCNH2)): 51%

IC50 [1]: 128 nM
Compound: Cc1cc(C(N)=O)nn1-c1cccc(-c2ccccc2OCC(F)(F)C(F)(F)F)c1
inhibition at 10 µM (hERG (KCNH2)): 49%
Activity (Rattus norvegicus [2]): 15%
Activity (Rattus norvegicus [3]): 9%

IC50 [1]: 222 nM
Compound: Cc1cc(C(N)=O)nn1-c1cc(-c2ccccc2OC(F)(F)F)ccc1F
inhibition at 10 µM (hERG (KCNH2)): 62%
Activity (Rattus norvegicus [2]): 17%
Activity (Rattus norvegicus [3]): 8%

Ki [5]: 15 nM
Compound: NC(=O)c1nc(-c2cccc(-c3ccccc3OC(F)(F)F)c2)cs1

IC50 [1]: 875 nM
Compound: Cc1cc(C(N)=O)nn1-c1cccc(-c2ccccc2Oc2ccccc2)c1
inhibition at 10 µM (hERG (KCNH2)): 13%

IC50 [1]: 781 nM
Compound: Cc1cc(C(N)=O)nn1-c1cccc(-c2cccc(F)c2C(F)(F)F)c1
inhibition at 10 µM (hERG (KCNH2)): 73%

inhibition [21]: 17%
Compound: Cc1cc(C(N)=O)nn1-c1cccc(-c2cc(C(F)(F)F)cc(C(F)(F)F)c2)c1
